Paper PMC6750927 (Science Advances, 2019)

Assays:
Hsp90 ATP binding site = Hsp90 ATP binding site (Homo sapiens, UniProt P07900); test: ATP binding site competitive FP assay
Summary of the method: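 Competition for the Hsp90 ATP site by fluorescence polarization with a fluorescein isothiocyanate–geldanamycin probe. Read at excitation 485 nm and emission 535 nm. Inhibition rate derived by a previously reported method. n = 3 wells, from three independent experiments.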

Hsp90-Cdc37 PPI = Hsp90-Cdc37 PPI (Homo sapiens, UniProt P07900); test: Hsp90-Cdc37 HTRF assay; type: binding; conditions: dose-dependent
Summary of the method: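 His-tagged Hsp90 and GST-tagged Cdc37 premixed at 80 nM final in PBS with 200 mM KF, pH 7.4. Twofold dilutions of test compound (seven concentrations) added for 1 h at 37°C. HTRF read at excitation 320 nm, emission 665 and 620 nm; ratio = (665/620) × 10,000. n = 3 wells, from three independent experiments.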

Hsp90 ATPase activity = Hsp90 ATPase activity (Homo sapiens, UniProt P07900); test: Hsp90 ATPase assay; type: biochemical
Summary of the method: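 Hsp90 ATPase measured with an ADP Hunter Plus kit at 37°C. Compound, Hsp90 (5 μM as added) and ATP (100 μM as added) combined in equal parts for 1 h. Background taken without protein or compound; protein alone set as 100% activity. n = 3 wells, from three independent experiments.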

Cdc37 Q208A mutant = Cdc37 Q208A mutant (UniProt Q16543); test: ITC
Cdc37 Q208A mutant, sequence (Q16543 whole entry Q208A): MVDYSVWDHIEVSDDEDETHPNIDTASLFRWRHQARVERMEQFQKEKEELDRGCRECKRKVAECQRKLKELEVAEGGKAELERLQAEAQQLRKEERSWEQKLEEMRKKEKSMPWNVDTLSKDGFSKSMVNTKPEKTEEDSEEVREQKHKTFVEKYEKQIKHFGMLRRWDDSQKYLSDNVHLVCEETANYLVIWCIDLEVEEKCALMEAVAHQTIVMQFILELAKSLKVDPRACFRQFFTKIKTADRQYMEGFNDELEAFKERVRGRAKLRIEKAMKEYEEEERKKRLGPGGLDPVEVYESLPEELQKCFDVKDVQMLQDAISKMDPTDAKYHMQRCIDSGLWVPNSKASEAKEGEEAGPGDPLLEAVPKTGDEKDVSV

Cdc37, wild type = Cdc37, wild type (UniProt Q16543); test: ITC
Cdc37, wild type, sequence (Q16543 whole entry): as the sequence (Q16543 whole entry Q208A) above, with A208Q counted along it

Cdc37 R246A mutant = Cdc37 R246A mutant (UniProt Q16543); test: ITC
Cdc37 R246A mutant, sequence (Q16543 whole entry R246A): as the sequence (Q16543 whole entry Q208A) above, with A208Q, R246A counted along it

With `CC(C)c1cc(C(=O)N2Cc3ccc(CN4CCN(C)CC4)cc3C2)c(O)cc1O` [AT13387] the IC50 (Hsp90 ATP binding site) was 0.012 µM, the “inhibition of Hsp90-Cdc37 binding (IC50)” value (Hsp90-Cdc37 PPI) was “no activity” and the IC50 (Hsp90 ATPase activity) was 0.16 µM.

Compound “Heat shock protein 90 (Hsp90), wild type, His-tagged (from UniProt P07900 1-732) (natural protein)” has a Kd (Cdc37 Q208A mutant) of 3.51 µM, a Kd (Cdc37, wild type) of 2.17 µM and a Kd (Cdc37 R246A mutant) of 6.02 µM.

“Hsp90 R46A mutant (from UniProt P07900 1-732) (natural protein)” showed a Kd (Cdc37, wild type) of 8.85 µM.

For “Hsp90 Y61A mutant (from UniProt P07900 1-732) (natural protein)”, the Kd (Cdc37, wild type) was 6.85 µM.
